The source made the active and inactive calls. The calls are words filed in the database; no cut-off is given here.

Experimental findings from ChEMBL document CHEMBL3108759, “Scaffold ranking and positional scanning utilized in the discovery of nAChR-selective compounds suitable for optimization studies” (J Med Chem, 2013) are described below.

Test [1] has as its target T1, Neuronal acetylcholine receptor; alpha4/beta2 (Rattus norvegicus, UniProt P09483+P12390). In words: Displacement of [3H]epibatidine from rat alpha4beta2 nAChR transfected in HEK293 cells after 2 hrs by beta-plate counting analysis. The class given is cell-based. In short, it runs like this: (§1)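 Cell lines KXα3β4R2 and KXα4β2R2 (rat receptors) were used. Membranes were prepared by homogenizing cells in 50 mM Tris pH 7.4 and centrifuging twice at 20000g. They were incubated 2 h at room temperature with 0.3 nM [3H]epibatidine plus test sample, then filtered on PEI-soaked glass fiber and counted. Nonspecific binding was defined by 1 µM AT-1001 or 0.1 µM epibatidine. Ki was obtained by Cheng–Prusoff; runs were in triplicate, at least twice.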
(In general: Loss of bound radioactivity is the signal in a displacement assay; it reports binding, not function.)

The target of test [2] is T2, Neuronal acetylcholine receptor; alpha4/beta2 (Rattus norvegicus) (UniProt P09483+P12390). In words: Noncompetitive inhibition of nicotine-induced rat alpha4beta2 nAChR transfected in HEK293 cells assessed as stimulation of membrane potential after 10 mins by fluorescence assay. It is filed as cell-based. In short, it runs like this:
(§2)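 Transfected HEK cells were seeded at 4000/well the day before and loaded with blue membrane-potential dye in HBSS/20 mM HEPES pH 7.4 at 37 °C for 20 min. […] Fluorescence (ex 530, em 550–580) was recorded every 3 s for 120 s on a FlexStation.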

Test [3] has as its target T2, Neuronal acetylcholine receptor; alpha4/beta2 (Rattus norvegicus). In words: Noncompetitive inhibition of nicotine-induced rat alpha4beta2 nAChR transfected in HEK293 cells assessed as stimulation of membrane potential at 0.3 uM after 10 mins by fluorescence assay. It is filed as cell-based. More on the design: scale not given: the % may be the effect or the level left. In short, it runs like this:
as §2

For test [4], the target named is Nicotinic acetylcholine receptor alpha3/beta4/alpha5 (Homo sapiens, UniProt P30532+P30926+P32297). In words: Binding affinity to alpha3beta4alpha5 nAChR (unknown origin). The class given is protein-complex assay.
Sequence of Nicotinic acetylcholine receptor alpha3/beta4/alpha5 (P30926 whole entry): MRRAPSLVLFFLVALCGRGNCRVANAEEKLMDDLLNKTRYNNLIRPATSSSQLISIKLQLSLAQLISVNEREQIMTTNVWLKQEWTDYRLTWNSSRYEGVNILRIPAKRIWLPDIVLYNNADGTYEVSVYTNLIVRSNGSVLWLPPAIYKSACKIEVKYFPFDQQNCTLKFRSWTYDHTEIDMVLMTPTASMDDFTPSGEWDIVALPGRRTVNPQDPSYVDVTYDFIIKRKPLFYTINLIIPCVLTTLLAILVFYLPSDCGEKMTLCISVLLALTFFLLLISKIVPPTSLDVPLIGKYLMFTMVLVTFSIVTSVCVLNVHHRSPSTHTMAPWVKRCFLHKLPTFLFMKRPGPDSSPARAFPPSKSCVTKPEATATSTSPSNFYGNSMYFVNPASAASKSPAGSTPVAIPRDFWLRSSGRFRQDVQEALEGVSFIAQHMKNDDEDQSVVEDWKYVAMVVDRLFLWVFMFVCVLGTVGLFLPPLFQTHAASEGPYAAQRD
Sequence of Nicotinic acetylcholine receptor alpha3/beta4/alpha5 (P32297 whole entry): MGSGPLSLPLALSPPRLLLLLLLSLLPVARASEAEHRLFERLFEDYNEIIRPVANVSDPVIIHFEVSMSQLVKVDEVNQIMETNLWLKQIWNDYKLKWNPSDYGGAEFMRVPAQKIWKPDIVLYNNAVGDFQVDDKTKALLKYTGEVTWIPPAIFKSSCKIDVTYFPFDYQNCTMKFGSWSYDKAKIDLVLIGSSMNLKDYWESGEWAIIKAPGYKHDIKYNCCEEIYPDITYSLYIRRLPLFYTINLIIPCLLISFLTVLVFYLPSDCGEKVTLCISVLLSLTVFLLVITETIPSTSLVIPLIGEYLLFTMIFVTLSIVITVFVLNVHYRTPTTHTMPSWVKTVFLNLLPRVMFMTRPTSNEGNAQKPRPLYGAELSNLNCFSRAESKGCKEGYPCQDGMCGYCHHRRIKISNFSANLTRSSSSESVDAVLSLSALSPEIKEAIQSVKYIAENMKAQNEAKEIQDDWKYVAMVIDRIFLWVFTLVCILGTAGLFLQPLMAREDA
Sequence of Nicotinic acetylcholine receptor alpha3/beta4/alpha5 (P30532 whole entry): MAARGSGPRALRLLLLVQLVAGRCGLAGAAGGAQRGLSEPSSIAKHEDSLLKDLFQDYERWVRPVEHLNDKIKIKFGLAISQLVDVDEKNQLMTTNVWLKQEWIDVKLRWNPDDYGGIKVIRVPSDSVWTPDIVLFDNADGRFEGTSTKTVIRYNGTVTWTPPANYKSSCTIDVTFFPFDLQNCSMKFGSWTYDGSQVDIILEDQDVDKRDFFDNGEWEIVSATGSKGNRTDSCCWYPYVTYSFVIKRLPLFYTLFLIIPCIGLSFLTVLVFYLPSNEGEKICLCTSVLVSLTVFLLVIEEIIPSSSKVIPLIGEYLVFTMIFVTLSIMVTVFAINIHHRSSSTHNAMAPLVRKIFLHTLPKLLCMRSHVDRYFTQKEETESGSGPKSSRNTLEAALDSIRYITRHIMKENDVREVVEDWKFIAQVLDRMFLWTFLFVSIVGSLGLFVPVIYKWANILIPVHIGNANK
Test [5] has as its target T2, Neuronal acetylcholine receptor; alpha4/beta2 (Rattus norvegicus). In words: Inverse agonist activity at nicotine-induced rat alpha4beta2 nAChR activation transfected in HEK293 cells. It is filed as cell-based.
For the next test, the species on record is Rattus norvegicus. In words: Selectivity ratio of Ki for rat alpha3beta4 nAChR to Ki for rat alpha4beta2 nAChR. In short, it runs like this: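 Selectivity was calculated from [3H]epibatidine-binding Ki values as (Ki α3β4 − Ki α4β2)/Ki α4β2.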
In test [6] the target is T3, Neuronal acetylcholine receptor; alpha3/beta4 (Rattus norvegicus) (UniProt P04757+P12392). In words: Antagonist activity at rat alpha3beta4 nAChR transfected in HEK293 cells assessed as inhibition of nicotine-induced membrane potential stimulation at 10 uM after 10 mins by fluorescence assay. It is filed as cell-based. In a few lines:
as §2

The next test concerns HEK293. In words: Selectivity ratio for rat alpha3beta4 nAChR transfected in HEK293 cells to rat alpha4beta2 nAChR transfected in HEK293 cells. It is filed as cell-based.
Test [7] has as its target T2, Neuronal acetylcholine receptor; alpha4/beta2 (Rattus norvegicus). In words: Noncompetitive inhibition of nicotine-induced rat alpha4beta2 nAChR transfected in HEK293 cells assessed as stimulation of membrane potential at 1 uM after 10 mins by fluorescence assay. It is filed as cell-based. More on the design: scale not given: the % may be the effect or the level left. In a few lines:
as §2

Test [8] has the same target. In words: Noncompetitive inhibition of nicotine-induced rat alpha4beta2 nAChR transfected in HEK293 cells assessed as stimulation of membrane potential at 3 uM after 10 mins by fluorescence assay. It is filed as cell-based. More on the design: scale not given: the % may be the effect or the level left. In short, it runs like this:
as §2

For test [9], the target named is Neuronal acetylcholine receptor; alpha3/beta4 (Rattus norvegicus, UniProt P04757+P12392). In words: Displacement of [3H]epibatidine from rat alpha3beta4 nAChR transfected in HEK293 cells after 2 hrs by beta-plate counting analysis. The class given is cell-based. In a few lines:
as §1

For test [10], the target named is T2, Neuronal acetylcholine receptor; alpha4/beta2 (Rattus norvegicus). In words: Agonist activity at rat alpha4beta2 nAChR transfected in HEK293 cells assessed as change in membrane potential measured every 3 secs for 120 secs by fluorescence assay. It is filed as cell-based. In a few lines: (§3)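 Membrane potential read with blue potentiometric dye on a FlexStation. Transfected HEK cells were seeded at 4000/well one day ahead, washed, then loaded with dye in HBSS containing 20 mM HEPES, pH 7.4, for 30 min at 37 °C. Compound was then dispensed automatically and fluorescence (ex 530, em 550–580) recorded every 3 s for 120 s.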

For test [11], the target named is T1, Neuronal acetylcholine receptor; alpha4/beta2. In words: Antagonist activity at rat alpha4beta2 nAChR transfected in HEK293 cells after 10 mins by fluorescence assay in presence of nicotine. It is filed as cell-based. In short, it runs like this: as §2
Test [12] addresses T3, Neuronal acetylcholine receptor; alpha3/beta4 (Rattus norvegicus). In words: Agonist activity at rat alpha3beta4 nAChR transfected in HEK293 cells assessed as change in membrane potential measured every 3 secs for 120 secs by fluorescence assay. It is filed as cell-based. In a few lines:
as §3

T1 sequence (P09483 whole entry): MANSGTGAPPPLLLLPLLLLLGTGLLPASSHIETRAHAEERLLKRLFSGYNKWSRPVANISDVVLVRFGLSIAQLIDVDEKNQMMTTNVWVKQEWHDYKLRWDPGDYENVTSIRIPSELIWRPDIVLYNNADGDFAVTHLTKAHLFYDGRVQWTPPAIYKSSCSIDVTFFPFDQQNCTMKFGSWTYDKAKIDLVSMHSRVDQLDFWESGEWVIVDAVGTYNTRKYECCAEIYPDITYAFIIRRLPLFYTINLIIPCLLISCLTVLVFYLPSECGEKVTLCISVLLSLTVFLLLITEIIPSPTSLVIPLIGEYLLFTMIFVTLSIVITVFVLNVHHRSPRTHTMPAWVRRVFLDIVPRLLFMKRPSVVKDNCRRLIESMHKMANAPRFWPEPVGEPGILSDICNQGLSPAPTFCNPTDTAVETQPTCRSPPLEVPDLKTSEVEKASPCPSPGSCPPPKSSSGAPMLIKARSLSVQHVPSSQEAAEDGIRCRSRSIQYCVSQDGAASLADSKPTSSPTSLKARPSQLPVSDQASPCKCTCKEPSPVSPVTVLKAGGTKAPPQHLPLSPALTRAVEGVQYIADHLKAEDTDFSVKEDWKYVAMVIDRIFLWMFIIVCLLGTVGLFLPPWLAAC
T1 sequence (P12390 whole entry): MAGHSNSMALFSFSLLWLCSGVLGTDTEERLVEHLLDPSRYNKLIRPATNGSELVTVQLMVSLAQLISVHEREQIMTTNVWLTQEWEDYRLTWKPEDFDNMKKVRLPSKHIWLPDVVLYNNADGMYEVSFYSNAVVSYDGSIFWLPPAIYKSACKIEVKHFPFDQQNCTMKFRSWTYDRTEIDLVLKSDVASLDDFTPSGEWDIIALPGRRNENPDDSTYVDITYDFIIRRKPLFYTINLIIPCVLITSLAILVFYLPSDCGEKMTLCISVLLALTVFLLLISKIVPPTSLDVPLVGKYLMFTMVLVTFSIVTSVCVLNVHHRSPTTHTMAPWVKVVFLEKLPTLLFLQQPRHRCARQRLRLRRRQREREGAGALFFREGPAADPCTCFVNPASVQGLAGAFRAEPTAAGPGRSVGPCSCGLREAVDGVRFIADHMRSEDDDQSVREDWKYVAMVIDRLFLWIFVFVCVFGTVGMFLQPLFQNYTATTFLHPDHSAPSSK
Sequence of Neuronal acetylcholine receptor; alpha3/beta4 (P04757 whole entry): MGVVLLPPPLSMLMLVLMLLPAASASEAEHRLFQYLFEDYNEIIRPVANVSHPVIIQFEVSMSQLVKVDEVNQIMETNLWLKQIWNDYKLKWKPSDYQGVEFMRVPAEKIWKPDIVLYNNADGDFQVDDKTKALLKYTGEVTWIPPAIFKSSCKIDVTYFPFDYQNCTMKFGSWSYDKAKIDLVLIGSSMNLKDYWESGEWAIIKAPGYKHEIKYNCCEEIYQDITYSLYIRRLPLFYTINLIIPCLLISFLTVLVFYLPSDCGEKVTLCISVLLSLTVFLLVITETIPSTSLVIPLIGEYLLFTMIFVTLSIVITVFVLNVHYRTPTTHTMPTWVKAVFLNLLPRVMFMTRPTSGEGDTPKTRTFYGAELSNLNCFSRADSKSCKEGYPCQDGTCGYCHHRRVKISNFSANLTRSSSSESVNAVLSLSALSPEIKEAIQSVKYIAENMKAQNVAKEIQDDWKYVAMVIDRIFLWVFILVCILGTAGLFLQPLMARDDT
Sequence of Neuronal acetylcholine receptor; alpha3/beta4 (P12392 whole entry): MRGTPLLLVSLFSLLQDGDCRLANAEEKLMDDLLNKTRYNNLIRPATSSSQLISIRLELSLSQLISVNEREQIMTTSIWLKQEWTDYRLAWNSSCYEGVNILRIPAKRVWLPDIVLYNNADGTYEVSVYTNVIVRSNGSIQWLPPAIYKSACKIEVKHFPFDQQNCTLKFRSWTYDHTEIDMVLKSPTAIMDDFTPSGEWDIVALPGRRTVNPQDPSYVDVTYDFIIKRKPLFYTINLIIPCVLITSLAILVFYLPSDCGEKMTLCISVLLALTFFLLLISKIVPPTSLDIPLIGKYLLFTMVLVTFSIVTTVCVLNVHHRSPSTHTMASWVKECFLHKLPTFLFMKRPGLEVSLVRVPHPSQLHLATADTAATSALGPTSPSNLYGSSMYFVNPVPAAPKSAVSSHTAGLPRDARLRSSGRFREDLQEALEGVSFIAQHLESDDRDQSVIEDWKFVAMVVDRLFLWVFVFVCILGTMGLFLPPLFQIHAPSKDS

Consider `CC(C)(C)C1CCC(CN2C(=N)N(CCCC[C@H]3CNC(=N)N3CCc3cccnc3)C[C@H]2Cc2ccccc2)CC1` (some centres undefined), for which the Ki (as a rule, the equilibrium dissociation constant of an inhibitor or competing ligand from its target) was 0.118 µM in test [1], 9.06 µM in test [4] and 56.5 µM in test [9]. In addition, the inhibition – broadly, how much of the control response was suppressed – in test [2] is “Dose-dependent effect”; in test [6] it was 50%. In addition, the Activity came out at 83% in test [3], 38% in test [7] and 0% in test [8]. In addition, the result in test [5] was Active. Moreover, the Ratio Ki in the test listed under Rattus norvegicus is 478. Also, the Selectivity ratio with HEK293 came out at 20. The result in test [10] and in test [12] was inactive. The IC50 (usually the concentration that gives 50% inhibition) in test [11] came out at 0.514 µM.
